Data on 13 compounds can be found in ChEMBL document CHEMBL1250425, “New antimalarials with a triterpenic scaffold from Momordica balsamina” (Bioorg Med Chem, 2010).

For series [1], the system named is Plasmodium falciparum. Briefly: Antimalarial activity against chloroquine-resistant Plasmodium falciparum Dd2 infected in erythrocytes after 48 hrs by SYBR Green 1-based fluorescence assay. To be noted: Dd2, 48 h. Type of series: functional, organism-based. The essentials: (§1)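 Parasites grown in fresh erythrocytes in RPMI 1640 with 25 mM HEPES, 6.8 mM hypoxanthine, 10% AlbuMAX II, 37 °C under 5% O2/3–5% CO2/N2. Compounds from DMSO stocks tested at 0.156–100 µg/mL in duplicate, with 1% parasitaemia ring stages at 2% haematocrit, 48 h at 37 °C. SYBR Green I lysis buffer added, 1 h dark at room temperature, fluorescence read at 485/535 nm, IC50 by nonlinear fit.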

The next series deals with MCF7. Description: Cytotoxicity against human MCF7 cells after 24 hrs by MTT assay. To be noted: MCF7, 24 h. Type of series: cell-based. The essentials: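 MCF-7 grown in RPMI 1640 with 10% heat-inactivated horse serum, 2 mM L-glutamine, antibiotics; 5% CO2, 37 °C. 2 × 10^4 cells/well added to serially diluted compound, 24 h at 37 °C; MTT (5 mg/mL stock) 4 h, then 10% SDS overnight; OD 550 nm (ref 630 nm). Growth inhibition vs cell and medium controls; IC50 as mean ± SD of three experiments.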
(Tetrazolium assays rely on reduction of a dye to a coloured formazan, in cell work by metabolically active cells.)

Series [2] in a line: Selectivity index, ratio of IC50 for human MCF7 cells to IC50 for chloroquine-sensitive Plasmodium falciparum 3D7. Type of series: toxicity, cell-based. To be noted: read-out: Selectivity Index.
Series [3] deals with Plasmodium falciparum. Briefly: Antimalarial activity against chloroquine-sensitive Plasmodium falciparum 3D7 infected in erythrocytes after 48 hrs by SYBR Green 1-based fluorescence assay. To be noted: 3D7, 48 h. Type of series: functional, organism-based. The essentials:
as §1

Series [4] is described as follows: Selectivity index, ratio of IC50 for human MCF7 cells to IC50 for chloroquine-resistant Plasmodium falciparum Dd2. The series is classed as toxicity, cell-based. Conditions: read-out: Selectivity Index.

The structures appear in SMILES notation. A value given as a limit tells only on which side of the number the result lay.

As a reminder, the IC50 is the midpoint of a concentration-inhibition curve. A low value points to greater potency in that assay. Consider `C[C@H](C/C=C/C(C)(C)O)[C@H]1CC[C@@]2(C)[C@@H]3[C@@H](O)C=C4[C@@H](CC[C@H](O)C4(C)C)[C@]3(C)C[C@@H](O)[C@]12C` [CUCURBALSAMINOL A], for which the 50% inhibitory concentration (IC50) with Plasmodium falciparum [1] is 17.6 µM; in the series with MCF7, more than 133 µM; in the series on Plasmodium falciparum [3] it was 13.2 µM. The selectivity ratio in series [2] was more than 10.1; in series [4], more than 7.6.

As to `CO[C@H]1C=C2[C@@H](CC[C@H](O)C2(C)C)[C@]2(C)C[C@@H](O)[C@]3(C)[C@@H]([C@H](C)C/C=C/C(C)(C)O)CC[C@@]3(C)[C@H]12`, the IC50 in the series on Plasmodium falciparum [1] came to 28.3 µM; in the series on MCF7 it was 55.4 µM; in the series with Plasmodium falciparum [3], 17.7 µM. For the same compound, the figures for the selectivity ratio in series [2] and in series [4] were 3.1 and 2, respectively.

In the case of `COC(C)(C)/C=C/C[C@@H](C)[C@H]1CC[C@@]2(C)[C@@H]3[C@@H](O)C=C4[C@@H](CC[C@H](O)[C@]4(C)CO)[C@]3(C)CC[C@]12C` [BALSAMINAGENIN B], the 50% inhibitory concentration (IC50) with Plasmodium falciparum [1] is 19.2 µM; with MCF7, 34 µM; in the series with Plasmodium falciparum [3], 18.7 µM. The selectivity ratio in series [2] and in series [4] was 1.8 in each case.

Consider `CC(C)=C[C@H](O)C[C@@H](C)[C@H]1CC[C@@]2(C)[C@@H]3C(=O)C=C4[C@@H](CC[C@H](O)C4(C)C)[C@]3(C)CC[C@]12C` [BALSAMINOL E], for which the values for the IC50 with Plasmodium falciparum [1], with MCF7 and in the series on Plasmodium falciparum [3] were 19.6 µM, 44.2 µM and 20.4 µM, respectively. Further, the selectivity ratio turned out to be 2.2 in series [2] and 2.3 in series [4].

With `CC(=O)C[C@@H](C)[C@H]1CC[C@@]2(C)[C@@H]3C(=O)C=C4[C@@H](CC[C@H](O)[C@]4(C)CO)[C@]3(C)CC[C@]12C` [BALSAMINOL D], the IC50 with Plasmodium falciparum [1] was 45.6 µM; with MCF7, more than 133 µM; with Plasmodium falciparum [3], 25.9 µM. Further, the values for the selectivity ratio in series [2] and in series [4] were more than 5.1 and more than 2.9, respectively.

For `C[C@H](C/C=C/C(C)(C)O)[C@H]1CC[C@@]2(C)[C@@H]3[C@@H](O)C=C4[C@@H](CC[C@H](O)C4(C)C)[C@]3(C)CC[C@]12C`, the IC50 was 50.1 µM in the series with Plasmodium falciparum [1] and 30.6 µM in the series with Plasmodium falciparum [3]. Moreover, the selectivity ratio in series [2] was found to be 1.5; in series [4] it was 0.9.

For `C=C(C)[C@@H](O)[C@H](O)C[C@@H](C)[C@H]1CC[C@@]2(C)[C@@H]3[C@@H](O)C=C4[C@@H](CC[C@H](O)[C@]4(C)CO)[C@]3(C)CC[C@]12C` [BALSAMINAPENTAOL A], the IC50 worked out at 33 µM in the series with Plasmodium falciparum [1] and 14.6 µM in the series on Plasmodium falciparum [3]. For the same compound, the values for the selectivity ratio in series [2] and in series [4] were 3.2 and 1.4, respectively.

With `C[C@H](C/C=C/C(C)(C)O)[C@H]1CC[C@@]2(C)[C@@H]3[C@@H](O)C=C4[C@@H](CC[C@H](O)[C@]4(C)CO)[C@]3(C)CC[C@]12C` [BALSAMINAGENIN A], the half-maximal inhibitory concentration (IC50) in the series on Plasmodium falciparum [1] turned out to be 27.3 µM; with MCF7, 65.1 µM; with Plasmodium falciparum [3] it was 19.1 µM. Also, the values for the selectivity ratio in series [2] and in series [4] were 3.4 and 2.4, respectively.

For the compound `COC(C)(C)/C=C/C[C@@H](C)[C@H]1CC[C@@]2(C)[C@@H]3[C@@H](O[C@H]4O[C@@H](CO)[C@H](O)[C@H](O)[C@@H]4O)C=C4[C@@H](CC[C@H](O)C4(C)C)[C@]3(C)CC[C@]12C` [BALSAMINOSIDE A], the IC50 in the series with Plasmodium falciparum [1] stood at 4 µM; in the series on MCF7, 19 µM; with Plasmodium falciparum [3], 4.6 µM. The selectivity ratio in series [2] amounted to 4.2; in series [4], 4.7.

As for `CC(C)=C[C@H](O)C[C@@H](C)[C@H]1CC[C@@]2(C)[C@@H]3[C@@H](O)C=C4[C@@H](CC[C@H](O)[C@]4(C)CO)[C@]3(C)CC[C@]12C` [BALSAMINOL A], the IC50 stood at 23.5 µM with Plasmodium falciparum [1] and 17.1 µM in the series with Plasmodium falciparum [3]. For the same compound, the values for the selectivity ratio in series [2] and in series [4] were 2.3 and 1.7, respectively.

On to `CC(C)=C[C@H](O)C[C@@H](C)[C@H]1CC[C@@]2(C)[C@@H]3C=C[C@@]45OC[C@]3(CC[C@]12C)[C@@H]4CC[C@H](O)C5(C)C` [KARAVILAGENIN E], for which the results for the IC50 with Plasmodium falciparum [1] and in the series with Plasmodium falciparum [3] were 8.2 µM and 7.4 µM, respectively. Besides, the selectivity ratio in series [2] amounted to 4.2; in series [4], 3.7.

`CC(C)=CC(=O)C[C@@H](C)[C@H]1CC[C@@]2(C)[C@@H]3C(=O)C=C4[C@@H](CC[C@H](O)[C@]4(C)CO)[C@]3(C)CC[C@]12C` [BALSAMINOL C]: the IC50 in the series on Plasmodium falciparum [1] turned out to be 22.4 µM; with MCF7, 70.5 µM; with Plasmodium falciparum [3], 19.6 µM. For the same compound, the selectivity ratio in series [2] was 3.6; in series [4], 3.2.

Regarding `CO[C@H]1C=C2[C@@H](CC[C@H](O)[C@]2(C)CO)[C@]2(C)CC[C@]3(C)[C@@H]([C@H](C)C[C@@H](O)C=C(C)C)CC[C@@]3(C)[C@H]12` [BALSAMINOL B], the IC50 in the series on Plasmodium falciparum [1] worked out at 17.9 µM; with MCF7, 31 µM; with Plasmodium falciparum [3], 15.2 µM. Further, the figures for the selectivity ratio in series [2] and in series [4] were 2 and 1.7, respectively.
